Assay results from ChEMBL document CHEMBL3112459, “Synthesis and assay of retro-α4β1 integrin-targeting motifs” (Eur J Med Chem, 2014).
Numbered stars: 1 amine (or outer) side, 2 acyl side, 3 side chain; on linkers, the order of the positions; unused ones are H or OH. Square brackets hold non-standard residues; d marks the D form. Peptide text beside a SMILES is read from it. * marks the point of attachment. X1 = O=C(Cc1ccc(N[*:1])cc1)[*:2]; NH(2-Me-phenyl) = Cc1ccccc1N*; CO = O=C([*:1])[*:2]

Assays:
[1] = target: T1, Integrin alpha-4/beta-1 (Homo sapiens, UniProt P05556+P13612); assay: Inhibition of human alpha4beta1 integrin expressed in human Jurkat cells assessed as inhibition of cell adhesion to VCAM-1; assay type: cell-based
T1 sequence (P05556 whole entry): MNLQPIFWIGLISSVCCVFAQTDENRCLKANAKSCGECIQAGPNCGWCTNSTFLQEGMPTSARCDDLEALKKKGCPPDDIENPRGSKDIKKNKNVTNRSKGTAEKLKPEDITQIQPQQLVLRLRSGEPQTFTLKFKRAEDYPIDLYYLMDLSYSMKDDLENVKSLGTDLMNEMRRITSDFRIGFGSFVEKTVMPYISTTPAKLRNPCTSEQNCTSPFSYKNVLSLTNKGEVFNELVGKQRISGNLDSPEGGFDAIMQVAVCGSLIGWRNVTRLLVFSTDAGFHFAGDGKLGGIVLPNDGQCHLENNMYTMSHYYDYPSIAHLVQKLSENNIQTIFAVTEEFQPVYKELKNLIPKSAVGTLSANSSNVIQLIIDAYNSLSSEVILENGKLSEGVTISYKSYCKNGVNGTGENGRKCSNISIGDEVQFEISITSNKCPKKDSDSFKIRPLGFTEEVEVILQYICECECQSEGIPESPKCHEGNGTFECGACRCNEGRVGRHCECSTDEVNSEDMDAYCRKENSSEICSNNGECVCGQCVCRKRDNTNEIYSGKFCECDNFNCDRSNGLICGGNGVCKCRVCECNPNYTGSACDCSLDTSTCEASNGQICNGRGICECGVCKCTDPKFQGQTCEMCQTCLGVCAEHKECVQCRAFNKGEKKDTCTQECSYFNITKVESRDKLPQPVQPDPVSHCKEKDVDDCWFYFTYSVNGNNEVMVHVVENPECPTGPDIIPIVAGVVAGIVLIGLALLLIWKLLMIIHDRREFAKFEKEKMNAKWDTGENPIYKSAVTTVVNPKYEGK
T1 sequence (P13612 whole entry): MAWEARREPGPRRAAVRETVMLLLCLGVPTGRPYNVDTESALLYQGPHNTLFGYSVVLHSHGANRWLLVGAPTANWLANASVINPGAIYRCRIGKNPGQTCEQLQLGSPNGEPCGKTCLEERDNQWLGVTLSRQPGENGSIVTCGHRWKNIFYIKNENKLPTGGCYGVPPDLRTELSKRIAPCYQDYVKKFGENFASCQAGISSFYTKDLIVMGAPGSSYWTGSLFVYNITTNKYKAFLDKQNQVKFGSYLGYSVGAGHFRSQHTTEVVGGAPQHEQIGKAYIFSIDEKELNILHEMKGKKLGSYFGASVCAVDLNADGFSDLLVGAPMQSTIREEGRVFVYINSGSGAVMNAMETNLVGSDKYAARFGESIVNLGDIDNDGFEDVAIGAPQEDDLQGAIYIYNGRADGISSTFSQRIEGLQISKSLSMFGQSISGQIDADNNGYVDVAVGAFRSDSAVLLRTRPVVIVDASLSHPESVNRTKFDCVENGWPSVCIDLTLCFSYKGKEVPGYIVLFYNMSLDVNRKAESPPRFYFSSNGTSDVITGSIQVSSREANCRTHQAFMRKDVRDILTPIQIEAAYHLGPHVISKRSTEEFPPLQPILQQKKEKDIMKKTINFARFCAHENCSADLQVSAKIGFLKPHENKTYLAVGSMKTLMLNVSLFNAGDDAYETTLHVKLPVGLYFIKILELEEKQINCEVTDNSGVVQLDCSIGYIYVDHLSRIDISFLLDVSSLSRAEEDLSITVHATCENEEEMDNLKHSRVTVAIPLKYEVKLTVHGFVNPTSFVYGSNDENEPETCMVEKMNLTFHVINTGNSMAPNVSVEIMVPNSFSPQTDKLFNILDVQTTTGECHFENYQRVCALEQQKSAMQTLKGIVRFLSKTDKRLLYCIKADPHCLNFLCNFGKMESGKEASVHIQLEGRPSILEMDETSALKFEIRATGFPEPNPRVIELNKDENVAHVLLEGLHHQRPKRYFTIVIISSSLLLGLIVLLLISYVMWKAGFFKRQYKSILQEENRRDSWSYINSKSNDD
How it was run: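 Jurkat cells (5 × 10⁵ per well) adhered to wells coated overnight at 4 °C with human recombinant VCAM-1. Wells were blocked with 1% BSA/HBSS for 30 min at 37 °C. Data are mean ± S.E.M.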

[2] = target: T1, Integrin alpha-4/beta-1; assay: Displacement of [125I]-FN from human alpha4beta1 integrin expressed in human Jurkat cells by scintillation proximity assay; assay type: cell-based
How it was run: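 Jurkat cells stably expressing human α4 integrin were the integrin source. The α4 integrin–anti-α4 antibody complex was captured on anti-rabbit IgG-coated scintillant microspheres. Soluble ¹²⁵I-human FN (~440 kDa) was the radioligand, incubated overnight, with counts read as cpm. IC50 values came from competition curves and were converted to Ki by Cheng–Prusoff. Data are mean ± S.E.M.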

[3] = system: SK-MEL-24; assay: Cytotoxicity against human SK-MEL-24 cells by trypan blue exclusion assay; assay type: cell-based
[4] = (§1) Drug degradation in 100% mouse serum after 120 mins; assay type: ADME, cell-free; conditions: read-out: Drug degradation
How it was run: (§2)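 Peptides were dissolved in Tris buffer pH 7.4, and aliquots of a 10 mM stock were added to mouse serum (10 µL into 190 µL). Incubation was at 37 °C for 120 min. Withdrawn aliquots were quenched with glacial acetonitrile to precipitate proteins and analysed by RP-HPLC and ESI-MS. Runs were in triplicate and repeated three times.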

[5] = system: Jurkat; assay: Cytotoxicity against human Jurkat cells by trypan blue exclusion assay; assay type: cell-based
[6] = target: Integrin alpha-V/beta-3 (Homo sapiens, UniProt P05106+P06756); assay: Inhibition of human alphavbeta3 integrin expressed in human SK-MEL-24 cells assessed as inhibition of cell adhesion to vitronectin; assay type: cell-based
Integrin alpha-V/beta-3, sequence (P05106 27-788 limits assumed): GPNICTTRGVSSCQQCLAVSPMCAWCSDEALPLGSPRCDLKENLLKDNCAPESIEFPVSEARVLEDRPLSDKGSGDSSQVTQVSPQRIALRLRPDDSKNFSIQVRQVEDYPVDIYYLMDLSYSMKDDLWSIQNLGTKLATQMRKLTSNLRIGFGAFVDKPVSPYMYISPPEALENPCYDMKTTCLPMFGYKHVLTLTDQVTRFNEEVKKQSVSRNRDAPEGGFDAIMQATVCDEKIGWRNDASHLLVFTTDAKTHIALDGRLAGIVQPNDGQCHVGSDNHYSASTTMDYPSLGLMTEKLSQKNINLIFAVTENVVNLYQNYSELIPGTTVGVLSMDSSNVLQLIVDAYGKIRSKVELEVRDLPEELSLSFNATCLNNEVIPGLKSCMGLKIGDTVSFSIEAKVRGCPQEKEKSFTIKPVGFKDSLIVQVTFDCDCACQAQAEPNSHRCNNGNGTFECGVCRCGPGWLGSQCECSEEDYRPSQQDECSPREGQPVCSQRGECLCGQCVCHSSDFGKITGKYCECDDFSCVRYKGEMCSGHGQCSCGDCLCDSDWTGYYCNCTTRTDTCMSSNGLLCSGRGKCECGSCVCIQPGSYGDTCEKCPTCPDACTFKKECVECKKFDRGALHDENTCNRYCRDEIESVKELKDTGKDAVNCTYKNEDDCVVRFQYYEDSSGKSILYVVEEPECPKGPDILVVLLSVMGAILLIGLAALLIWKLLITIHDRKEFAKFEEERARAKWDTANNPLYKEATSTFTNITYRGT
Integrin alpha-V/beta-3, sequence (P06756 31-889 limits assumed): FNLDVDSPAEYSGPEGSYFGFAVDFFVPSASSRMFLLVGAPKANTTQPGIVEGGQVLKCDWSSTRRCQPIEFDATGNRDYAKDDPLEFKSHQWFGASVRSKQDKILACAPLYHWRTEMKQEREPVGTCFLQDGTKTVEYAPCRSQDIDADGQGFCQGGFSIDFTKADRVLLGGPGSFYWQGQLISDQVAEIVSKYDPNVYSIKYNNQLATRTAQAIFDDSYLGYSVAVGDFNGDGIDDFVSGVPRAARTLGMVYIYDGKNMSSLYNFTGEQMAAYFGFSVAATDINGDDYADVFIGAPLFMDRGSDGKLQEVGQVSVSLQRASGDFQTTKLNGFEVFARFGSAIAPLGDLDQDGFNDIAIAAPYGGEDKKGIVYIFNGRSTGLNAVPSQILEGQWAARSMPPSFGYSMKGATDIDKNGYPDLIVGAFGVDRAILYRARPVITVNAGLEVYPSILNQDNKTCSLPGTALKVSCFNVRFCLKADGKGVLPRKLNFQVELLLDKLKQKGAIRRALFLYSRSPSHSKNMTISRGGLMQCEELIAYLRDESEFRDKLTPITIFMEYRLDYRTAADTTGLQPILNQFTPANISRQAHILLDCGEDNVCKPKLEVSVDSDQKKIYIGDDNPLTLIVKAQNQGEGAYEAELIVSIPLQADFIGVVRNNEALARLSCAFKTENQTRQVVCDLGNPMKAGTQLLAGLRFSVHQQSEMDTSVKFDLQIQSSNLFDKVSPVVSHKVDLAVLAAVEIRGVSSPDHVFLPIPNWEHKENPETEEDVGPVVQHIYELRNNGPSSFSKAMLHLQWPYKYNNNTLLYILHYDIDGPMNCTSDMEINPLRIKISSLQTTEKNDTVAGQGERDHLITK
Integrin alpha-V/beta-3, sequence (P06756 891-1048 limits assumed): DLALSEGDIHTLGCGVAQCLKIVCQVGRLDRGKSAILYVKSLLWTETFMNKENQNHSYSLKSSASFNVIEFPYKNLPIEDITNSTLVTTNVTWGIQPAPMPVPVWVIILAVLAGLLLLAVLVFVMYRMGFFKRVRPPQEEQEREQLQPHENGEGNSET

[7] = system: Serum; assay: as §1; assay type: ADME, cell-free; conditions: 2 h; how it was run: as §2

Row | SMILES | IC50 [1] [nM] | IC50 [2] [nM] | Ki [2] [nM] | Activity [3] | metabolised at 2 h [4] [%] | Activity [5] | IC50 [6] [nM] | inhibition [1] | inhibition [2] | Stability [7]
1 | Cc1ccccc1NC(=O)Nc1ccc(CNC(=O)[C@H]2CCN(C(=O)C[C@H](NC(=O)c3c(Cl)cccc3Cl)C(=O)O)C2)cc1 | > 100000 | > 100000 | > 100000 |  |  |  |  |  |  | 
2 | Cc1ccccc1NC(=O)Nc1ccc(CNC(=O)[C@H]2CCN(C(=O)[C@H](CC(=O)O)NC(=O)Cc3ccccc3)C2)cc1 | 80 | 100 | 60 | Non-toxic | 10 | Non-toxic | > 100000 | Dose-dependent effect | Dose-dependent effect | 
3 | Cc1ccccc1NC(=O)Nc1ccc(CC(=O)N2CC[C@H](C(=O)N[C@@H](CC(=O)O)C(=O)OCc3ccccc3)C2)cc1 | > 100000 | > 100000 | > 100000 |  |  |  |  |  |  | 
4 | Cc1ccccc1NC(=O)Nc1ccc(CNC(=O)[C@H]2CCN(C(=O)C[C@H](NC(=O)Cc3ccccc3)C(=O)O)C2)cc1 | 93 | 290 | 180 | Non-toxic | < 5 | Non-toxic | > 100000 | Dose-dependent effect | Dose-dependent effect | 
5 | Cc1ccccc1NC(=O)Nc1ccc(CNC(=O)[C@H]2CCN(C(=O)[C@H](CC(=O)O)NC(=O)c3c(Cl)cccc3Cl)C2)cc1 | > 100000 | 3900 | 2400 |  |  |  |  |  | Dose-dependent effect | 
6 | Cc1ccccc1NC(=O)Nc1ccc(CC(=O)N[C@@H](CC(C)C)C(=O)N[C@@H](CC(=O)O)C(=O)N[C@H](C(=O)N2CCC[C@H]2C(=O)O)C(C)C)cc1 ({NH(2-Me-phenyl)-CO}-[X1]LDVP-OH) |  |  |  |  |  |  |  | Dose-dependent effect | Dose-dependent effect | Unstable
